Results taken from ChEMBL document CHEMBL1142866, “Synthesis and preliminary evaluation of 18F- or 11C-labeled bicyclic nucleoside analogues as potential probes for imaging varicella-zoster virus thymidine kinase gene expression using positron emission tomography” (J Med Chem, 2007).
The source made the active and inactive calls. The calls are words filed in the database; no cut-off is given here.

What was measured:
[1] = Inhibition of recombinant VZV TK assessed as [CH3-H3]dThd phosphorylation; design: species or system Human alphaherpesvirus 3
Procedure, shortened: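 Purified recombinant VZV TK (7.75 ng), HSV-1 TK (226 ng) or cytosolic TK-1 (455 ng). Buffer: 50 mM Tris-HCl pH 8.0, 2.5 mM MgCl2, 10 mM DTT, 2.5 mM ATP, 1.0 mg/mL BSA, 10 mM NaF, 1 µM [CH3-3H]dThd final. Incubated 30 min at 37 °C (linear range) with graded compound concentrations. Product caught on DE-81 disks, washed, scintillation-counted. IC50 is 50% inhibition of dThd phosphorylation.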

[2] = test system: OST; experiment: Cytostatic activity against OST TK-/HSV1 TK+ cells at 1.8 uM; format: functional, cell-based; conditions: Homo sapiens, tested as the 18F-labelled form
Procedure, shortened: (§1)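 OST TK- control cells and OST TK- cells expressing HSV-1 TK or VZV TK were cultured 5 days with graded compound concentrations. Cells were then trypsinized and counted on a Coulter counter. CC50 is the concentration in µM that reduces cell number by 50%.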

[3] = test system: OST; experiment: Cytostatic activity against OST TK-/HSV1 TK+ cells at 0.038 uM; format: functional, cell-based; conditions: Homo sapiens; procedure, shortened: as §1

IC50 [1] | Compound | Activity [2] | Activity [3]
> 50 µM | Nc1nc(=O)c2ncn(CCC(CO)CF)c2[nH]1 (centres undefined) | Active | 
> 50 µM | Nc1nc(O)c2ncn(CCC(CO)CO)c2n1 [PENCICLOVIR] |  | Active
